Laboratory results as given in ChEMBL document CHEMBL2163220 (J Med Chem, 2012).
The source made the active and inactive calls. The calls are words filed in the database; no cut-off is given here.

Assays:
Assay type in all cases: functional, cell-based
LNCaP = assay: Reduction in androgen receptor protein expression in human LNCAP cells incubated for 24 hrs by Western blotting
Summary of the method: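 LNCaP cells in complete medium were exposed to DMSO or compound at 1, 2.5 and 5 μM for 24 h. Western blot measured AR, maspin, caspase-3 activation and PARP cleavage, with β-actin as loading control.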

[1] = target: T1, Glucocorticoid receptor (Homo sapiens) (UniProt P04150); assay: Antagonist activity at glucocorticoid receptor expressed in human PC3 cells assessed as reduction in dexamethasone-induced receptor transactivation at 1 uM by luciferase reporter gene assay; conditions: PC-3
T1 sequence (whole entry): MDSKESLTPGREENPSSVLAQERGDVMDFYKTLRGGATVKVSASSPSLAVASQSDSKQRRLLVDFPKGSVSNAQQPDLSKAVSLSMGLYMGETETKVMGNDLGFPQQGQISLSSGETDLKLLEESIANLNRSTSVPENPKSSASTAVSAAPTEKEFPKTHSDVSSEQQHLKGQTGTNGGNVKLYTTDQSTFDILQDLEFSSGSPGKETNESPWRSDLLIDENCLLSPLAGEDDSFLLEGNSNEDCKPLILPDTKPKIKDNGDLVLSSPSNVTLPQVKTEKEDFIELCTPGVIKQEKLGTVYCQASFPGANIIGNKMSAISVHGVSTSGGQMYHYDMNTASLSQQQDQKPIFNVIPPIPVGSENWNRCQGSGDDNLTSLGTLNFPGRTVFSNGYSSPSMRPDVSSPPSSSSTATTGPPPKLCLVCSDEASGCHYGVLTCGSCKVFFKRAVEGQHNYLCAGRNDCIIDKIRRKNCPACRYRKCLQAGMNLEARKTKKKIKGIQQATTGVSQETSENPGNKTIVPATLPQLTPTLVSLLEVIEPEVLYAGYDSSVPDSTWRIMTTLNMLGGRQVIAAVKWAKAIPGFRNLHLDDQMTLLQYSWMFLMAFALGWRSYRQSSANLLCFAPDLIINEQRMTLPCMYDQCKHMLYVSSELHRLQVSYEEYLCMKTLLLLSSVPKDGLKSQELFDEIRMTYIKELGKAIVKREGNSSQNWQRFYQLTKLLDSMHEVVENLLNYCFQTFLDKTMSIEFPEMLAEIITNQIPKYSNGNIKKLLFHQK
Summary of the method: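 PC-3 cells express GR endogenously and were transfected only with the MMTV-luc reporter. Compound tested at 1 μM, alone or against transactivation induced by 10 nM dexamethasone. Read-out was luciferase reporter activity.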

[2] = target: T2, Androgen receptor (Homo sapiens) (UniProt P10275); assay: Antagonist activity at androgen receptor in human PC3 cells assessed as increase in Maspin promoter activity at 2.5 uM by luciferase reporter gene assay; conditions: PC-3
T2 sequence (whole entry): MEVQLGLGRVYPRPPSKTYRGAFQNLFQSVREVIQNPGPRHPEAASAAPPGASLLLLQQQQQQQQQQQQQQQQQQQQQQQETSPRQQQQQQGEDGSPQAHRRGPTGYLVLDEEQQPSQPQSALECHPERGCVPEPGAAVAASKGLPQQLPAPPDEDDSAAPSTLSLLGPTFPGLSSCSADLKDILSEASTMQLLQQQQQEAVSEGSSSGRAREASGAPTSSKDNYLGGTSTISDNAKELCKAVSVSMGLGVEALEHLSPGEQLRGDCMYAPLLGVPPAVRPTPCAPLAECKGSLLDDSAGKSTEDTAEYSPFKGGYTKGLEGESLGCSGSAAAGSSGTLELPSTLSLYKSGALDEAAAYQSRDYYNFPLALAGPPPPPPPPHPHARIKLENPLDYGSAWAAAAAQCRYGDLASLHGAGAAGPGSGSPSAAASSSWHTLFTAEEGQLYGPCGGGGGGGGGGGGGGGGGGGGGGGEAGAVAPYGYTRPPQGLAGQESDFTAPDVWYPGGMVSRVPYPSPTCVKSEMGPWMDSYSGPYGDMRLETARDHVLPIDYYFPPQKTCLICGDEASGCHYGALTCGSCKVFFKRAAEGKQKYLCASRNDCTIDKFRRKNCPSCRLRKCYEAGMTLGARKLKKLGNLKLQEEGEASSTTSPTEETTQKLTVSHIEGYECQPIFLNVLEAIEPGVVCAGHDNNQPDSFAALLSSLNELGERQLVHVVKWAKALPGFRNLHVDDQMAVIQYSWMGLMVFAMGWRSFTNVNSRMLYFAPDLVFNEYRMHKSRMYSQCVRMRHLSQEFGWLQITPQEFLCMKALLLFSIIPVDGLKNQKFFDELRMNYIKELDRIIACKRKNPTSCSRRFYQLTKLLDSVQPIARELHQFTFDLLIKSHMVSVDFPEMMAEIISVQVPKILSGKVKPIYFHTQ
Summary of the method: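 PC-3 cells were transfected with maspin-luc, with or without cotransfected AR. Cells were exposed to DMSO vehicle or compound at 2.5 and 5 μM. Luciferase activity was measured in triplicate.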

[3] = target: T2, Androgen receptor (Homo sapiens); assay: Antagonist activity at androgen receptor in human LNCaP cells assessed as reduction in DHT-induced PSA expression by luciferase reporter gene assay
Summary of the method: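 LNCaP cells carrying a PSA-luc reporter were treated with compound at 1 and 2.5 μM in the presence of 1 nM DHT. Fold suppression was calculated relative to 1 nM DHT alone. Run in triplicate.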

Activity [1]: inactive
Activity [2]: Active
Activity [3]: Dose-dependent effect
Structure (SMILES): Cc1coc2c1C(=O)C(=O)c1c-2ccc2c1CCCC2(C)C [TANSHINONE IIA]
Activity (LNCaP): Dose-dependent effect
